≈ marks a conversion by molar mass, not a printed value.
Assays:
[1] = system: Mycolicibacterium smegmatis; assay: Antimycobacterial activity against Mycobacterium smegmatis mc2 155 after 48 hrs by microdilution resazurin assay; format: functional; details: str. MC2 155, 48 h
Procedure, shortened: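 M. smegmatis mc²155 inoculum grown in Dubos medium with 10% ADC. Twofold serial drug dilutions (from 500 to 0.9) in Dubos medium, from 50 mg/mL DMSO stocks. DMSO and isoniazid controls. Sealed plates at 37 °C for 48 h, then 0.01% resazurin added for another 24 h at 37 °C. MIC is the lowest concentration preventing the blue-to-pink change.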

[2] = system: Mycobacterium tuberculosis; assay: Antimycobacterial activity against Mycobacterium tuberculosis H37Rv after 6 days by microdilution resazurin assay; format: functional; details: 144 h
Procedure, shortened: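 Inoculum of virulent M. tuberculosis H37Rv grown in Dubos broth plus 10% ADC. Compounds from 50 mg/mL DMSO stocks, serially diluted twofold in Dubos medium (500 down to 0.9), with DMSO and isoniazid controls. Incubated 6 days at 37 °C, then 0.01% resazurin for 24 h more. MIC read as the lowest concentration without the blue-to-pink shift.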

Cc1c(-c2ccncc2)oc2ccc(O)cc12
MIC95 [1]: > 50 µg/mL
MIC95 [2]: > 10 µg/mL

C#CC(C)(C)Oc1ccc2oc(-c3ccncc3)cc2c1
MIC95 [1]: 25 µg/mL (≈ 90.1 µM)
MIC95 [2]: 16 µg/mL (≈ 57.7 µM)

CC1(C)C=Cc2c(ccc3oc(-c4ccncc4)cc23)O1
MIC95 [1]: 3 µg/mL (≈ 10.8 µM)
MIC95 [2]: 2.5 µg/mL (≈ 9.01 µM)

CC1(C)C=Cc2c(ccc3oc(-c4cccc(Br)n4)cc23)O1
MIC95 [1]: > 50 µg/mL
MIC95 [2]: > 10 µg/mL

Cc1c(-c2ccncc2)oc2ccc3c(c12)C=CC(C)(C)O3
MIC95 [1]: 6.2 µg/mL (≈ 21.3 µM)
MIC95 [2]: 3 µg/mL (≈ 10.3 µM)

CC1(C)C=Cc2c(ccc3oc(-c4ccccc4)cc23)O1
MIC95 [1]: > 500 µg/mL
MIC95 [2]: 32 µg/mL (≈ 116 µM)

Cc1cc2c3c(ccc2o1)OC(C)(C)C=C3
MIC95 [1]: > 500 µg/mL
MIC95 [2]: > 500 µg/mL

CC1(C)C=Cc2c(ccc3oc4ccccc4c23)O1
MIC95 [1]: 10 µg/mL (≈ 40 µM)
MIC95 [2]: 10 µg/mL (≈ 40 µM)

CC1(C)C=Cc2c(ccc3occ(CCCO)c23)O1
MIC95 [1]: 62 µg/mL (≈ 240 µM)
MIC95 [2]: 125 µg/mL (≈ 484 µM)

Oc1ccc2oc(-c3ccccc3)cc2c1
MIC95 [1]: 8 µg/mL (≈ 38.1 µM)
MIC95 [2]: 125 µg/mL (≈ 595 µM)

O=Cc1c(O)ccc2c1C1CCCOC1O2 (centres undefined)
MIC95 [1]: > 125 µg/mL
MIC95 [2]: 125 µg/mL (≈ 568 µM)

CC(=O)OCCCc1coc2ccc3c(c12)C=CC(C)(C)O3
MIC95 [1]: > 500 µg/mL
MIC95 [2]: > 500 µg/mL

CC1(C)CCc2c(ccc3oc(-c4cccnc4)cc23)O1
MIC95 [1]: 6.2 µg/mL (≈ 22.2 µM)
MIC95 [2]: 10 µg/mL (≈ 35.8 µM)

CC1(C)C=Cc2c(ccc3c2C2CCCOC2O3)O1 (centres undefined)
MIC95 [1]: 125 µg/mL (≈ 484 µM)
MIC95 [2]: 250 µg/mL (≈ 968 µM)

CC1(C)CCc2c(ccc3oc4ccccc4c23)O1
MIC95 [1]: 10 µg/mL (≈ 39.6 µM)
MIC95 [2]: 10 µg/mL (≈ 39.6 µM)

CN(C)CCCNc1ccc(-c2cc3c4c(ccc3o2)OC(C)(C)C=C4)cn1
MIC95 [1]: 12.5 µg/mL (≈ 33.1 µM)
MIC95 [2]: 10 µg/mL (≈ 26.5 µM)

NNC(=O)c1ccncc1 [ISONIAZID]
MIC95 [1]: 12 µg/mL (≈ 87.5 µM)
MIC95 [2]: 0.1 µg/mL (≈ 0.729 µM)

CC1(C)C=Cc2c(ccc3oc(-c4ccc(Br)nc4)cc23)O1
MIC95 [1]: > 50 µg/mL
MIC95 [2]: > 10 µg/mL

CN(C)CCCNc1cccc(-c2cc3c4c(ccc3o2)OC(C)(C)C=C4)n1
MIC95 [1]: 12.5 µg/mL (≈ 33.1 µM)
MIC95 [2]: 10 µg/mL (≈ 26.5 µM)

CC1(C)C=Cc2c(ccc3oc4c(c23)CCCC4)O1
MIC95 [1]: > 500 µg/mL
MIC95 [2]: 120 µg/mL (≈ 472 µM)

Oc1ccc2oc(-c3ccncc3)cc2c1
MIC95 [1]: > 50 µg/mL
MIC95 [2]: > 10 µg/mL

CC1(C)CCc2c(ccc3oc(-c4ccccn4)cc23)O1
MIC95 [1]: 25 µg/mL (≈ 89.5 µM)
MIC95 [2]: 10 µg/mL (≈ 35.8 µM)

Source: ChEMBL document CHEMBL1140071, “A new synthetic access to furo[3,2-f]chromene analogues of an antimycobacterial” (2008)
